Reference: the EternaBench riboswitch data

System: MS2 coat protein
Assay: apparent Kd, MS2 coat protein; higher = weaker binding; RNA-MaP array; FMN 200 µM where present
Method in brief: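 Binding was read on Illumina sequencing-chip clusters where stalled E. coli RNA polymerase had transcribed each design. A titration of SNAP-549-labelled MS2 coat protein began at 0.7 or 1.5 nM and doubled to 3 µM, once without ligand and once with constant ligand, in 100 mM Tris-HCl pH 7.5, 80 mM KCl, 4 mM MgCl2, BSA, DTT, yeast tRNA and Tween-20. The apparent Kd is the median of filtered per-cluster binding-curve fits, based on green signal normalised to red-channel RNA signal and control-cluster median Fmax.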

[1] = designed as: ON switch for flavin mononucleotide, no ligand
[2] = ligand present: flavin mononucleotide, designed as: ON switch for flavin mononucleotide
[3] = designed as: OFF switch for flavin mononucleotide, no ligand
[4] = ligand present: flavin mononucleotide, designed as: OFF switch for flavin mononucleotide

| Sequence | apparent Kd [1] [nM] | apparent Kd [2] [nM] | apparent Kd [3] [nM] | apparent Kd [4] [nM] |
| --- | --- | --- | --- | --- |
| CUGAGCAAUCAAGGAUAUCACGUCGAUUAGACGUGAGAAGGUGAUCAUUACAUGAGGAUCACCCAUGUAUUACAUGGAGCUCAG | 1370 | 365 | – | – |
| UUGUUGUGAGGAUAUCCAAUAUAUGACAUGAGGAUCACCCAUGUUUCCACUCGUACCUCCGGAGAAGGCACUUAGU | – | – | 29.2 | 27.9 |
| UCAUUUUACACAGGAUAUAUUCAUAUACAGUUGUUUGGCUCUUACAUGUUAGUAGAAGGGUGCAACAUGAGGAUCACCCAUGUA | 279 | 274 | – | – |
| UUGGACGUCGUCGGAUAUGUAGGAUAUUCCUACAUGAGGAUCACCCAUGUUGACAUGGAAGAAGGACAGAAGGACGAUGUCCAU | 83 | 4.6 | – | – |
| CUAGAAAGGACAGGAUAUCGGGAUCGAACACCCGACAUGAGGAUCACCCAUGUCGCAAAAGAUAGCGAGAAGGGUCGGACACAA | 45.8 | 14.1 | – | – |
| GCUCGAUGAGCUGACUACAUGAGGAUCACCCAUGUAGAUGGGCAGGAUAUUUACGUGCUUUAUGUAGAGAAGGGCCCAUCGAGC | 324 | 114 | – | – |
| AAGAAAGAAACAUAGGAUAUCAAGAAUAUAACAUGAGGAUCACCCAUGUAAAUACGAAAGUAUAAUGAGAAGGAUGGAUGAUCUUC | 93.7 | 89 | – | – |
| GAAGGCUGGUAGAAGGAUCCUCACAUGAGGAUCACCCAUGUAACAGCGGAUAGGAUAUACCGUCUUUCAUGUUGGUCUCCCUAA | 461 | 46.5 | – | – |
| CAAUUCCGAGGAUAUACAUGAGGAUCACCCAUGUCGGGCCUCAGCGUUUAGCGCCUAAGUAGAAGGUGGGUUUC | – | – | 42.9 | 40.4 |
| CCAGAGAUAUGAGGAUAUCGAGUGGAAUACACUCGAGAAGGCAUGUGAAUACAUGAGGAUCACCCAUGUGAUCAAUACUCUGGA | 171 | 32.6 | – | – |
| GCGUUGAACGAGAAGGCCACUACAUGAGGAUCACCCAUGUCGUAGAGUAUUGGAGGAUAUCGAUAGGCGUCUCAUGAGGACAUA | – | – | 23.6 | 11.6 |
| UAGUAGUGAGGAUAUACAUGGAUAUACAUUCAUGUGGACCUACAUGAGGAUCACCCAUGUAGAAGGCACUACUA | – | – | 41.9 | 91.4 |
| GACAACAGAGGAUAUGCAUUGAGAUAGUUAUGAAGGUUGUUACAUGAGGAUCACCCAUGUAGAAGGCUGUCGUU | – | – | 18.3 | 24.3 |
| UAAAAGACUAGCAAAUAAUCCUUCACAUGAGGAUCACCCAUGUAGGAUAUGAGCAGAAAAUCUGCUCAGAAGGACAUGCUAGUC | – | – | 3.22 | 3.68 |
| AAUAACAGAGGAUAUACUGUUUUAUGUGUUUGUUGUUUUGAACAUGAGGAUCACCCAUGUAGAAGGCUGAUUAA | – | – | 35.3 | 33.5 |
| CUGUGUAAAGGAUAUACAUGAGGAUCACCCAUGUGAUGUCCAAACCUGAACGGUUCGUGUAGAAGGUUGCUCUU | – | – | 20.9 | 19 |
| GAUCAACAUGAGGAUCACCCAUGUCAGGAUAUGAUACUAUGUACUUCGGUACAUAGUAUCAGAAGGGACAGAUC | – | – | 122 | 296 |
| AAAUUUAACGAAGGAUAUGCUGACAUGAGGAUCACCCAUGUGUGCCUUGUGUUGCUGAUUAGGUUGCAGAAGGUCGUAUACAUA | – | – | 330 | 1230 |
| UAUAUAUAGGCAGGAUAUACAUGAAUAUAUAAUAUAUUAUAUAAUAUAACAUGAGGAUCACCCAUGUAGAAGGGCCAUAAUAUA | – | – | 67 | 106 |
| AAUAACAGAGGAUAUACUAUUUUAUGUGUUUGUUGUUUUAAACAUGAGGAUCACCCAUGUAGAAGGCUGAAUGA | – | – | 22.8 | 27.6 |
| CGUACUCAAAGAGUACCAAUACGAACAUGAGGAUCACCCAUGUAGGAUAUGCUACUCAAAGAGUAGCAGAAGGACAUGUGCCUA | – | – | 19.3 | 73.2 |

| Sequence | apparent Kd [1] [nM] | apparent Kd [2] [nM] | apparent Kd [3] [nM] | apparent Kd [4] [nM] |
| --- | --- | --- | --- | --- |
| GACCGAUAGUCAGGAUAUGCAUGGUUAGUUGAUUACAUGAGGAUCACCCAUGUAGAAGGGACUUUGGCUAAAUCCGUGAUGCGU | – | – | 22.3 | 51.7 |
| ACAAAUGGAGGAUAUACAUGAGGAUCACCCAUGUUUAUCCUACAUAUGUGAUAAUAAUGUAGAAGGCCAUUUGA | – | – | 12.5 | 16.2 |
| UGAAUCUAGUAAGGAUAUACACGAGAUACAAGUGUAGAAGGUACUUACAUGAGGAUCACCCAUGUAUACAUGGAUAAUAGAUAU | 291 | 182 | – | – |
| AAAAAACAUGAGGAUCACCCAUGUAAUAAAACGUCAGGAUAUUGAUUUUAUUAUUUAUUGCGAGAAGGGACAAAAA | 37.1 | 24.4 | – | – |
| UCAUUAUAGAUCCAUUUUAACUACAUGAGGAUCACCCAUGUGCAGGAUAUCGAUUGUUUUACUUUCGAGAAGGGCAAAUACAGA | – | – | 78 | 202 |
| UGCUGGUGACAGCAUCCAUCAAAACAUGAGGAUCACCCAUGUAGAAGGCUGUACGGUUACCGUACAGAGGAUAUACAAUGAUGC | – | – | 15.4 | 29.4 |
| ACCAUGGUACAGAAGGGCAAUUUAUUUAUUUAUUAUUUAGUACUGCAUUGCAGGAUAUGUUUAACAUGAGGAUCACCCAUGUAC | 31.8 | 21.4 | – | – |
| CGGGCCGUCUACAUGAGGAUCACCCAUGUGACGGAAGUAACACAGGAUAUCCUCUAAUUGUAGACGGAGAAGGGUGGCCCGAAU | 28.9 | 159 | – | – |
| UAAUUUUGUCAAGGAUAUGUAAUAUAGAUUAGAAAACAUGAGGAUCACCCAUGUAUAUGGUGGGAACAGAAGGUGAAUGGUGUA | – | – | 165 | 155 |
| CAGGCCUUAGGAUAUACACGGUGUCGAACGAGCUCCUACACACAUGAGGAUCACCCAUGUAGAAGGAAGGGAUA | – | – | 24.6 | 32 |
| GGAUUUCCUGAGGAUAUUGUAUCACCUGAUUGAUAAGAAGGCAGAACAUGAGGAUCACCCAUGUGGGUAUUCGG | – | – | 92.9 | 88.4 |
| GUGUUGUCAGGAUAUCUUACAUAACAAUCGUUGUUACCAUUGGAGAAGGGACAUGAGGAUCACCCAUGUUAUCC | – | – | 24.1 | 26.3 |
| CUCGGACAUGAGGAUCACCCAUGUGAGGAUAUGGUGCUAUCGUCAUUAGACGAUUGCGUUAGAAGGCACAAAUG | – | – | 41.5 | 54.6 |
| UCGGGUUAUACAGGAUAUGUUUAGGAUAAUACAUGCAGUUAUUAAUUAAUGACAGAAGGGUAUACAUGAGGAUCACCCAUGUCA | – | – | 707 | 374 |
| GCAGAAAGUGUAGGAUAUAGAAAUUAGCGGAAACGCAAUACAUGAGGAUCACCCAUGUUUCCUCACUAGAAGGGCAAAAGCUGC | – | – | 16.8 | 14.1 |
| CAGCGAUAGCUGAACAAUCUAUCUGAGGAUAUUCAUAAAACAUGAGGAUCACCCAUGUGAAAUUGGGAGAAGGCAGAUAGAUUG | 7.7 | 4.42 | – | – |
| UUGUAGUACGUAGGAUAUCAUUGAGGAUCACCCUGAGAAGGACGUGAGGACAUGAGGAUCACCCAUGUGGAUCACCCAUGUCAU | – | – | 329 | 231 |
| UUUUUAAAUAUAGGAUAUGGAAACAUGAGGAUCACCCAUGUAUGAUAAGAUAAAUUAUGAUAUAGCCAGAAGGAUACAAUUUUU | 31.9 | 38.6 | – | – |
| AUCGGAUUGUAGAAGGGUGACAUGAGGAUCACCCAUGUUCAAAUGCGUUUUUCGGUAAUUGUUCCACAGGAUAUACUGUCCGAG | 675 | 139 | – | – |
| GGACGUUACAUCUACAUGAGGAUCACCCAUGUCUCUUGAGAUGAGGAUAUGUAUACGAAUCGUUUAUAGAAGGCAUGAACGUCC | 144 | 138 | – | – |
| ACCAAUGCAGGAUAUACAUGAGGAUCACCCAUGUAUAACCUACAUAGAUGAUCAUCAUGUAGAAGGGCAUUGGA | – | – | 12.5 | 10.1 |
